# Laboratory results: ChEMBL document CHEMBL1938255, “Novel 1-hydroxypiperazine-2,6-diones as new leads in the inhibition of metalloproteinases” (J Med Chem, 2011)
# Key:
# [1] = target: T1, Interstitial collagenase (Homo sapiens, UniProt P03956); test: Inhibition of MMP1 using Mca-Lys-Pro-Leu-Gly-Leu-Dap(Dnp)-Ala-Arg-NH2 as substrate preincubated for 4 hrs measured every 15 secs for 20 mins by fluorescence analysis
# T1 sequence (P03956 whole entry): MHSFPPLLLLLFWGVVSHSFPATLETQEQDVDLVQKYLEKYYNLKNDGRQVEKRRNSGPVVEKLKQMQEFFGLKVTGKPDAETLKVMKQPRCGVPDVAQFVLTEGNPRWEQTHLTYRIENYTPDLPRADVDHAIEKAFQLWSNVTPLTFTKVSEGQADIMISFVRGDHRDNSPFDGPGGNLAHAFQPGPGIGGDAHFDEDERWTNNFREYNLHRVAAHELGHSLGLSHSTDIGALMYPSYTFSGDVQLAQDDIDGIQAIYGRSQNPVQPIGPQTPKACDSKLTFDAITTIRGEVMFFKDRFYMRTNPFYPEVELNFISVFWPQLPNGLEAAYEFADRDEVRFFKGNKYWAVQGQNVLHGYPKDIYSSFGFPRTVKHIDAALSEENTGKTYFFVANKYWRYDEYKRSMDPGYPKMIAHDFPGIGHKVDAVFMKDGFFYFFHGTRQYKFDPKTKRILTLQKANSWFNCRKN
# How it was run: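 Pro-MMP1 activated with 2 mM APMA, 2 h, 37 °C. Enzyme at 2.0 nM final was preincubated 4 h at 25 °C with inhibitor at seven concentrations in Tris 50 mM pH 7.5, NaCl 150 mM, CaCl2 10 mM, Brij 35 0.05%, DMSO 1%. Substrate was 2 μM final, read ex 325/em 395 nm every 15 s for 20 min. IC50 from Vi/Vo = 1/(1+[I]/IC50); mean of three experiments.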
# [2] = target: Matrix metalloproteinase-9 (Homo sapiens, UniProt P14780); test: Inhibition of human recombinant MMP9 using Mca-Lys-Pro-Leu-Gly-Leu-Dap(Dnp)-Ala-Arg-NH2 as substrate preincubated for 4 hrs measured every 15 secs for 20 mins by fluorescence analysis
# How it was run: (§1)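 APMA activation at 1 mM, 1 h, 37 °C. Final enzyme was 0.3 nM for MMP13 and 1.3 nM for MMP9. Enzyme and inhibitor (seven concentrations) were incubated 4 h at 25 °C in Tris 50 mM pH 7.5 buffer with 150 mM NaCl, 10 mM CaCl2, 0.05% Brij 35, 1% DMSO. Substrate 2 μM final, ex 325/em 395 nm, every 15 s over 20 min. IC50 via Vi/Vo = 1/(1+[I]/IC50); three experiments averaged.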
# [3] = target: Stromelysin-1 (Homo sapiens, UniProt P08254); test: Inhibition of MMP3 using Mca-Arg-Pro-Lys-Pro-Val-Glu-Nva-Trp-Arg-Lys(Dnp)-NH2 as substrate preincubated for 4 hrs measured every 15 secs for 20 mins by fluorescence analysis
# How it was run: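 Pro-MMP3 activated with trypsin 5 μg/mL, 30 min, 37 °C, then soybean trypsin inhibitor 62 μg/mL. Enzyme at 5 nM final was incubated 4 h at 25 °C with seven inhibitor concentrations in Tris 50 mM pH 7.5, NaCl 150 mM, CaCl2 10 mM, Brij 35 0.05%, DMSO 1%.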
# [4] = target: 72 kDa type IV collagenase (Homo sapiens, UniProt P08253); test: Inhibition of human recombinant MMP2 using Mca-Lys-Pro-Leu-Gly-Leu-Dap(Dnp)-Ala-Arg-NH2 as substrate preincubated for 4 hrs measured every 15 secs for 20 mins by fluorescence analysis
# How it was run: (§2)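 The proenzymes were activated with 2 mM APMA for 1 h at 37 °C. Final enzyme was 0.5 nM for MMP2 and 1.5 nM for MMP8. Each was incubated 4 h at 25 °C with seven inhibitor concentrations in pH 7.5 Tris/NaCl/CaCl2/Brij 35/1% DMSO buffer. With 2 μM substrate, fluorescence (325/395 nm) was read every 15 s for 20 min. IC50 came from fractional initial velocity; mean of three independent runs.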
# [5] = target: Collagenase 3 (Homo sapiens, UniProt P45452); test: Inhibition of MMP13 using Mca-Lys-Pro-Leu-Gly-Leu-Dap(Dnp)-Ala-Arg-NH2 as substrate preincubated for 4 hrs measured every 15 secs for 20 mins by fluorescence analysis; how it was run: as §1
# [6] = target: Matrix metalloproteinase-14 (Homo sapiens, UniProt P50281); test: Inhibition of human recombinant MMP14 using Mca-Lys-Pro-Leu-Gly-Leu-Dap(Dnp)-Ala-Arg-NH2 as substrate preincubated for 4 hrs measured every 15 secs for 20 mins by fluorescence analysis
# How it was run: (§3)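 Catalytic domains of MMP14 (1.0 nM final) and MMP16 (15 nM), and TACE (7.5 nM), were incubated 4 h at 25 °C with seven inhibitor concentrations. Buffer was Tris 50 mM pH 7.5, NaCl 150 mM, CaCl2 10 mM, Brij 35 0.05%, DMSO 1%. Substrate 2 μM final; hydrolysis read at 325/395 nm every 15 s for 20 min. IC50 from Vi/Vo = 1/(1+[I]/IC50); mean of three experiments.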
# [7] = target: Neutrophil collagenase (Homo sapiens, UniProt P22894); test: Inhibition of human recombinant MMP8 using Mca-Lys-Pro-Leu-Gly-Leu-Dap(Dnp)-Ala-Arg-NH2 as substrate preincubated for 4 hrs measured every 15 secs for 20 mins by fluorescence analysis; how it was run: as §2
# [8] = target: Disintegrin and metalloproteinase domain-containing protein 17 (Homo sapiens, UniProt P78536); test: Inhibition of TACE using Mca-Lys-Pro-Leu-Gly-Leu-Dap(Dnp)-Ala-Arg-NH2 as substrate preincubated for 4 hrs measured every 15 secs for 20 mins by fluorescence analysis; how it was run: as §3
# [9] = target: Matrix metalloproteinase-16 (Homo sapiens, UniProt P51512); test: Inhibition of human recombinant MMP16 using Mca-Lys-Pro-Leu-Gly-Leu-Dap(Dnp)-Ala-Arg-NH2 as substrate preincubated for 4 hrs measured every 15 secs for 20 mins by fluorescence analysis; how it was run: as §3
# [10] = target: Macrophage metalloelastase (Homo sapiens, UniProt P39900); test: Inhibition of MMP12 using Mca-Lys-Pro-Leu-Gly-Leu-Dap(Dnp)-Ala-Arg-NH2 as substrate preincubated for 4 hrs measured every 15 secs for 20 mins by fluorescence analysis
# How it was run: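 Pro-MMP12 was autoactivated for 30 h at 37 °C in assay buffer (Tris 50 mM pH 7.5, NaCl 150 mM, CaCl2 10 mM, Brij 35 0.05%, DMSO 1%). Enzyme at 1.0 nM final was incubated 4 h at 25 °C with seven inhibitor concentrations. Substrate 2 μM final, fluorescence ex 325/em 395 nm every 15 s for 20 min. IC50 via initial-velocity equation; mean of three experiments.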
# [11] = target: T2, Matrilysin (Homo sapiens, UniProt P09237); test: Inhibition of MMP7 using Mca-Lys-Pro-Leu-Gly-Leu-Dap(Dnp)-Ala-Arg-NH2 as substrate preincubated for 4 hrs measured every 15 secs for 20 mins by fluorescence analysis
# T2 sequence (P09237 whole entry): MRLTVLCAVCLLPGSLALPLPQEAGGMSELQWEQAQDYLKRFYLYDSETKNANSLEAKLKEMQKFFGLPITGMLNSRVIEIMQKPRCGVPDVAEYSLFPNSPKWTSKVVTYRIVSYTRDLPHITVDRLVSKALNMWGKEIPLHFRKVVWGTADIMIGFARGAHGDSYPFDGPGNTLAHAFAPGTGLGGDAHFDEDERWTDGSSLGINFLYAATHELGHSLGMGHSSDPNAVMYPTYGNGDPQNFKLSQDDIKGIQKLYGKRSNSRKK
# How it was run: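 Pro-MMP7 activated with 3.3 mM APMA, 2 h, 37 °C, then used at 1.3 nM final. Enzyme was preincubated with seven inhibitor concentrations for 4 h at 25 °C in pH 7.5 Tris buffer with NaCl, CaCl2, Brij 35 and 1% DMSO. Fluorogenic substrate 2 μM final; fluorescence (325/395 nm) recorded every 15 s for 20 min. IC50 from initial-velocity ratio; mean of three experiments.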
# [12] = Stability in D2O assessed as compound decomposition at pD 2 after 48 hrs by NMR spectroscopy; format: physicochemical; conditions: pH 2, read-out: Drug metabolism
# [13] = Stability in D2O assessed as compound decomposition at pD 7 after 5 days by NMR spectroscopy; format: physicochemical; conditions: pH 7, read-out: Drug metabolism
# [14] = Stability in D2O assessed as compound decomposition at pD 7 after 24 hrs by NMR spectroscopy; format: physicochemical; conditions: pH 7, read-out: Drug metabolism
# [15] = Stability in D2O assessed as compound decomposition at pD 7 after 20 days by NMR spectroscopy; format: physicochemical; conditions: pH 7, read-out: Drug metabolism
# [16] = Stability in D2O assessed as compound decomposition at pD 2 after 10 days by NMR spectroscopy; format: physicochemical; conditions: pH 2, read-out: Drug metabolism
# [17] = Stability in D2O assessed as compound decomposition at pD 2 after 5 days by NMR spectroscopy; format: physicochemical; conditions: pH 2, read-out: Drug metabolism
# [18] = Stability in D2O assessed as compound decomposition at pD 2 after 24 hrs by NMR spectroscopy; format: physicochemical; conditions: pH 2, read-out: Drug metabolism
# [19] = Stability in D2O assessed as compound decomposition at pD 7 after 3 days by NMR spectroscopy; format: physicochemical; conditions: pH 7, read-out: Drug metabolism
# Chain of 72 kDa type IV collagenase (P08253 whole entry): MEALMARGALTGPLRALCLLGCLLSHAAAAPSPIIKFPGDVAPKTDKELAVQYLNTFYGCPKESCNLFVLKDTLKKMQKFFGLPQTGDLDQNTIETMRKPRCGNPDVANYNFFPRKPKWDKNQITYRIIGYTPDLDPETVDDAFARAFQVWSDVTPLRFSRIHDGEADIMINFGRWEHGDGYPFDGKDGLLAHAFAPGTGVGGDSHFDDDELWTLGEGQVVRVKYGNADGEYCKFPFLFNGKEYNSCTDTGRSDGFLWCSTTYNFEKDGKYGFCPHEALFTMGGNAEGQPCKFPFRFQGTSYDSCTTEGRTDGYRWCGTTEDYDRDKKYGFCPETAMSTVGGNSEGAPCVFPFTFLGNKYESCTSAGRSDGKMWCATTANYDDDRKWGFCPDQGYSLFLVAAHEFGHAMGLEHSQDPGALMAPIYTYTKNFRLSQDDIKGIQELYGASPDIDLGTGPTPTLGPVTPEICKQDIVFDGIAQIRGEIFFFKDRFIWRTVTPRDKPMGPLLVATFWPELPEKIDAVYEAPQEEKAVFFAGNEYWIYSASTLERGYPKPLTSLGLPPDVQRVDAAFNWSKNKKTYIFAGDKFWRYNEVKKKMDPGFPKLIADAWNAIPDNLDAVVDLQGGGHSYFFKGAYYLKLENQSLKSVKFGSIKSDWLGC
# Chain of Disintegrin and metalloproteinase domain-containing protein 17 (P78536 whole entry, the tested form may be a part): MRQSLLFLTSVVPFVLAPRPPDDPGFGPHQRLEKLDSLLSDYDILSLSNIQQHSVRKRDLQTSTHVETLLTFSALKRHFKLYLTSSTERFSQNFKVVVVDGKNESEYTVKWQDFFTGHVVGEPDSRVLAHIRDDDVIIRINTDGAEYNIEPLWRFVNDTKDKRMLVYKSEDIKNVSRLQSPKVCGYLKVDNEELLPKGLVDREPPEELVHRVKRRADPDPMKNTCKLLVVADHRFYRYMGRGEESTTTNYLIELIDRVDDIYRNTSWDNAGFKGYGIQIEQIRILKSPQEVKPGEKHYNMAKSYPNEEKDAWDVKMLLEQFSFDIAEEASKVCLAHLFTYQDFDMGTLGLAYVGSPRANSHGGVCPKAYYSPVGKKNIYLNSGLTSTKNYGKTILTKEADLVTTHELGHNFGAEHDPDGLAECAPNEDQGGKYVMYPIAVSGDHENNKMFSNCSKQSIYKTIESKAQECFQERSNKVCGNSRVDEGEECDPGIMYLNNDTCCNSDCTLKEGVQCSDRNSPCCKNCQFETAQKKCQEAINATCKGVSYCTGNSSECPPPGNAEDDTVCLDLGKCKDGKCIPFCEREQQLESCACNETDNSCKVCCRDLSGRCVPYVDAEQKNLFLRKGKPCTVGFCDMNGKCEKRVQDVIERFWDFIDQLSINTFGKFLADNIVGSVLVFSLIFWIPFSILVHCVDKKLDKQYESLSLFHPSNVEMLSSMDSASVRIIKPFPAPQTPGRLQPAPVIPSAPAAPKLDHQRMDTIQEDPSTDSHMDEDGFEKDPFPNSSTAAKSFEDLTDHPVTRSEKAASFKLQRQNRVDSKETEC
# Chain of Matrix metalloproteinase-16 (P51512 whole entry): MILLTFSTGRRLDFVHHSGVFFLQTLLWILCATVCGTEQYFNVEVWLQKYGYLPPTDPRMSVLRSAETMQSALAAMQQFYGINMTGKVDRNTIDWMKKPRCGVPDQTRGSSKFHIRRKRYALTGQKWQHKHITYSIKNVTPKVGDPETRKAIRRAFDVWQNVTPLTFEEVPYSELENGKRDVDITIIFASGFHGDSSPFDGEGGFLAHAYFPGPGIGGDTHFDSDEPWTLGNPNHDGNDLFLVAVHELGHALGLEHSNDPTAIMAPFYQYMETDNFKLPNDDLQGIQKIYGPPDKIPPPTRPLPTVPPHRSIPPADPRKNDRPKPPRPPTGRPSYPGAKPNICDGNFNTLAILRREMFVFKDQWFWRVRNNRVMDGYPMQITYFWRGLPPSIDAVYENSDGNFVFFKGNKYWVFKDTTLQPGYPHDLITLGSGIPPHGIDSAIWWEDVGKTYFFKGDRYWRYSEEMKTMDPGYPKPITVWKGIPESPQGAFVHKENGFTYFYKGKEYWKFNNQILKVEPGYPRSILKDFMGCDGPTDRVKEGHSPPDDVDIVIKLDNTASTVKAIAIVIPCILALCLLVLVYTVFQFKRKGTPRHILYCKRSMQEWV
# Chain of Macrophage metalloelastase (P39900 whole entry): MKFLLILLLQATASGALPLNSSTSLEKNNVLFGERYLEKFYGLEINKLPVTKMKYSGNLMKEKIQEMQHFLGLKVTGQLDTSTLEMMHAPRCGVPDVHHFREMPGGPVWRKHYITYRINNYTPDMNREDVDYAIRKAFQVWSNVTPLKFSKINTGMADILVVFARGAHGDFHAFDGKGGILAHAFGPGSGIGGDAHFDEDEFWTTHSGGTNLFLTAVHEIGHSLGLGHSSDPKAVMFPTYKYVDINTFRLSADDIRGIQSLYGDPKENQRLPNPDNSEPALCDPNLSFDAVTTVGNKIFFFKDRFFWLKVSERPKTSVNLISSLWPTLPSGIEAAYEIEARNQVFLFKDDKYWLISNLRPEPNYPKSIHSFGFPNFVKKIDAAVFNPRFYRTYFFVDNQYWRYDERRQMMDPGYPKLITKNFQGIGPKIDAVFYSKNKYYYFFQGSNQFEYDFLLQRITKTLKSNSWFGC
# Chain of Stromelysin-1 (P08254 whole entry): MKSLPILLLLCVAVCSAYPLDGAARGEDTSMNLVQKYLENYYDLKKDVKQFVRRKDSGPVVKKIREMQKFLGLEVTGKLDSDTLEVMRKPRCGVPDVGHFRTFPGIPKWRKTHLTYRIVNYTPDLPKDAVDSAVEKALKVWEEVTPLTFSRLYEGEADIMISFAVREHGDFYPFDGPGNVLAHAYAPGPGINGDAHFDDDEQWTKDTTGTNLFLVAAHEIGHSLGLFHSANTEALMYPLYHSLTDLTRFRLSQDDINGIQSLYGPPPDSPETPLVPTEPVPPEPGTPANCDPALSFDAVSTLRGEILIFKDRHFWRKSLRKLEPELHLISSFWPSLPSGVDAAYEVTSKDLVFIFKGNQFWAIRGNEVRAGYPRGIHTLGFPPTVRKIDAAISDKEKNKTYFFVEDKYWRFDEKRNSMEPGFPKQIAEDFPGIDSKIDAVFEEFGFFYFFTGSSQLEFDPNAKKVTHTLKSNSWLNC
# Chain of Neutrophil collagenase (P22894 whole entry, the tested form may be a part): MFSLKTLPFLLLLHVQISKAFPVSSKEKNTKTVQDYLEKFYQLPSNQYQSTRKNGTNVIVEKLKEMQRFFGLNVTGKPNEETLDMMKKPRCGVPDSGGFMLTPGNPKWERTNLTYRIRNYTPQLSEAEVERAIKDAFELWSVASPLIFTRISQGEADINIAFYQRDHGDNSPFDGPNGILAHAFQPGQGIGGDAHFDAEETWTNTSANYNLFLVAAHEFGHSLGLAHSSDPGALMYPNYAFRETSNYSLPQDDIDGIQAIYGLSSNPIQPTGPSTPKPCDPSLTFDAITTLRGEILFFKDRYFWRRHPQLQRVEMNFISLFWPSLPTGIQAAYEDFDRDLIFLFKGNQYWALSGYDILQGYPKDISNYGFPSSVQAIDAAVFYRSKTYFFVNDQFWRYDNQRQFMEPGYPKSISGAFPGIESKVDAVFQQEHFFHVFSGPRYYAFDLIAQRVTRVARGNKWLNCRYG
# Chain of Matrix metalloproteinase-9 (P14780 whole entry): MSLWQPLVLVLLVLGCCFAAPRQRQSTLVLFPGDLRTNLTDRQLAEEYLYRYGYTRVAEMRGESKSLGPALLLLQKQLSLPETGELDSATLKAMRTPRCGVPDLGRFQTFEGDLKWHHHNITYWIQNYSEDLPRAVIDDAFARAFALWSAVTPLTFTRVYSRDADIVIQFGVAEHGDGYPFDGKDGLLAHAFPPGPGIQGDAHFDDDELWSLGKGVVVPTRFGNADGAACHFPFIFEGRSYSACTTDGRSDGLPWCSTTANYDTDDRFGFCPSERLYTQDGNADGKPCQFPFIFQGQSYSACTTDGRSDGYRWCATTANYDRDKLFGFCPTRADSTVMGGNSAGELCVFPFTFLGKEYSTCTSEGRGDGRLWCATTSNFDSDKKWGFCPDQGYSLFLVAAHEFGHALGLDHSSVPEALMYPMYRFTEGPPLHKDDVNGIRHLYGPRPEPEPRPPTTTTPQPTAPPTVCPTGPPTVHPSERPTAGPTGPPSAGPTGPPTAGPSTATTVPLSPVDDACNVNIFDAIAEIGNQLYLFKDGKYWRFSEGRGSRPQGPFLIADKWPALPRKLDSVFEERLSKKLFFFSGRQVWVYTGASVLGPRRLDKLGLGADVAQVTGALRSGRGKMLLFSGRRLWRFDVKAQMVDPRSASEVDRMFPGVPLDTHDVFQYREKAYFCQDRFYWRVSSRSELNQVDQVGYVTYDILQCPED
Compound,IC50 [1] [nM],IC50 [2] [nM],IC50 [3] [nM],IC50 [4] [nM],IC50 [5] [nM],IC50 [6] [nM],IC50 [7] [nM],IC50 [8] [nM],IC50 [9] [nM],IC50 [10] [nM],IC50 [11] [nM],degraded at 48 h [12] [%],degraded at 120 h [13] [%],degraded at 24 h [14] [%],degraded at 480 h [15] [%],degraded at 240 h [16] [%],degraded at 120 h [17] [%],degraded at 24 h [18] [%],degraded at 72 h [19] [%]
CC(C)[C@@H]1C(=O)N(O)C(=O)CN1S(=O)(=O)c1ccc(-c2ccccc2)cc1,1300,660,3900,240,52,3900,67,16000,2200,19,,,,,,,,,
CC(C)[C@H](C(=O)NO)N(CC(=O)O)S(=O)(=O)c1ccc(Oc2ccccc2)cc1,,,6.7,,,,,,,,,,,,,,,,
COc1ccc(S(=O)(=O)N(Cc2cccnc2)[C@@H](C(=O)NO)C(C)C)cc1 [CGS-27023A],,,,,,,,,,,380,,,,,,,,

# Further lines, results first:
IC50 [1] [nM],IC50 [2] [nM],IC50 [3] [nM],IC50 [4] [nM],IC50 [5] [nM],IC50 [6] [nM],IC50 [7] [nM],IC50 [8] [nM],IC50 [9] [nM],IC50 [10] [nM],IC50 [11] [nM],degraded at 48 h [12] [%],degraded at 120 h [13] [%],degraded at 24 h [14] [%],degraded at 480 h [15] [%],degraded at 240 h [16] [%],degraded at 120 h [17] [%],degraded at 24 h [18] [%],degraded at 72 h [19] [%],Compound
4900,690,3400,1200,300,2200,300,33000,1100,66,39000,2,6,< 1,7,8,5,< 1,3,COc1ccc(S(=O)(=O)N2CC(=O)N(O)C(=O)[C@H]2C(C)C)cc1
1600,30,220,30,9.5,83,21,10000,39,23,,,,,,,,,,CC(C)[C@@H]1C(=O)N(O)C(=O)CN1S(=O)(=O)c1ccc(Oc2ccccc2)cc1
